Active and inactive are the calls of the source. The rule behind the calls is not given here.
What was measured:
[1] = Dark toxicity in human SW480 cells assessed as reduction in cell viability after 3 hrs by MTT assay; assay type: cell-based
[2] = Dark toxicity in human HeLa cells assessed as reduction in cell viability after 3 hrs by MTT assay; assay type: cell-based
Outline: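 Compound was formulated with Cremophor EL/1,2-propanediol in PBS, filtered, and its concentration confirmed by UV-Vis. HeLa cells in DMEM with 10% FBS at 37 °C, 5% CO2 were seeded at 3×10^3 cells/well and adhered overnight. Cells were exposed to graded concentrations for 3 h without light, incubated 24 h, then MTT 0.5 mg/mL for 4 h; formazan dissolved in DMSO, A490 read.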

[3] = Dark toxicity in human MCF7 cells assessed as reduction in cell viability after 3 hrs by MTT assay; assay type: cell-based
SW480 = assay: Phototoxicity against human SW480 cells assessed as reduction in cell viability preincubated for 3 hrs followed by 54 J/cm2 light irradiation and measured after 24 hrs by MTT assay; assay type: functional, cell-based; conditions: SW480, light or radiation study
Outline: (§1)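 PS formulated in PBS containing Cremophor EL/1,2-propanediol (10:3, v:v) after THF removal, filtered, with concentration confirmed by UV-Vis. Cells were grown in DMEM with 10% FBS and seeded at 3×10^3 per well overnight. They were incubated with PS for 3 h, irradiated at λ > 590 nm, kept 24 h at 37 °C, then given MTT (0.5 mg/mL, 4 h) with DMSO solubilization and A490 read-out.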

HeLa [4] = assay: Phototoxicity against human HeLa cells assessed as reduction in cell viability preincubated for 3 hrs followed by 54 J/cm2 light irradiation and measured after 24 hrs by MTT assay; assay type: functional, cell-based; conditions: light or radiation study; outline: as §1
[5] = Toxicity in human HeLa cells xenografted Balb/c nu/nu mouse assessed as body weight loss at 2 mg/kg, iv pretreated for 15 mins followed by 54 J/cm2 light irradiation for 10 mins and measured for 24 days; assay type: organism-based; conditions: in vivo, 0.25 h
Outline: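 Female Balb/c nu/nu mice (18-22 g) carried subcutaneous HeLa cells (about 5×10^6, right back) and were treated on day 7 at a tumor volume of 80-100 mm³. Five mice per group received a tail-vein dose; saline controls were also irradiated. Fifteen minutes later the tumor was irradiated once with a 75 W halogen lamp (590 nm cut-on, 90 mW/cm², 10 min), without anaesthesia. Body weight was recorded every other day.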

HeLa [6] = assay: Antitumor activity against human HeLa cells xenografted in Balb/c nu/nu mouse assessed as tumor growth inhibition at 2 mg/kg, iv pretreated for 15 mins followed by 54 J/cm2 light irradiation for 10 mins and measured after 24 days; assay type: functional, organism-based
Outline: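 Female Balb/c nu/nu mice with subcutaneous HeLa tumors (5×10^6 cells) reaching 80–100 mm³ on day 7 were randomized, n = 5 per group. Mice received 2 mg/kg by tail vein, or saline for controls. After 15 min the tumor was irradiated once with 54 J/cm² (75 W halogen lamp, >590 nm filter, 90 mW/cm², 10 min), unanaesthetized. Calipers every other day; V = 0.5×L×W²; body weight tracked.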

MCF7 = assay: Phototoxicity against human MCF7 cells assessed as reduction in cell viability preincubated for 3 hrs followed by 54 J/cm2 light irradiation and measured after 24 hrs by MTT assay; assay type: functional, cell-based; conditions: MCF7, light or radiation study; outline: as §1
[7] = Induction of singlet oxygen generation in PBS containing 1% Cremophor EL/1,2-propanediol (10:3, v:v) system assessed as relative rate of DPBF degradation to MB at 1 uM irradiated with 90 mW/cm2 halogen light; assay type: functional
Outline: (§2)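 Singlet oxygen generation measured with 1,3-diphenylisobenzofuran (DPBF) as scavenger. The decrease in DPBF absorbance at 411 nm was monitored over time during light irradiation, and the photodegradation rate was calculated.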

[8] = Induction of singlet oxygen generation in N,N-dimethylformamide assessed as relative rate of DPBF degradation to MB at 1 uM irradiated with 90 mW/cm2 halogen light; assay type: functional; outline: as §2
[9] = Stability of the compound in acetonitrile assessed as compound degradation under dark condition; assay type: physicochemical
[10] = Photostability of the compound in N,N-dimethylformamide assessed as compound degradation irradiated with 90 mW/cm2 light; assay type: physicochemical
[11] = Absorption property of the compound in chloroform assessed as absorption coefficient by UV-visible spectrophotometric method; assay type: physicochemical
Outline: (§3)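 Electronic absorption spectra recorded by UV-visible spectrophotometry at room temperature. Solvents were chloroform, isopropanol, acetonitrile, DMF, and PBS buffer containing 1% Cremophor EL/1,2-propanediol (10:3, v:v). Chloroform data were referenced to the non-halogenated parent dye.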

[12] = Absorption property of the compound in PBS containing 1% Cremophor EL/1,2-propanediol (10:3, v:v) system assessed as absorption coefficient by UV-visible spectrophotometric method; assay type: physicochemical; conditions: buffer; outline: as §3
[13] = Absorption property of the compound in N,N-dimethylformamide assessed as absorption coefficient by UV-visible spectrophotometric method; assay type: physicochemical; outline: as §3
[14] = Photostability of the compound in acetonitrile assessed as compound degradation irradiated with 90 mW/cm2 light; assay type: physicochemical
[15] = Photostability of the compound in isopropanol assessed as compound degradation irradiated with 90 mW/cm2 light; assay type: physicochemical
[16] = Absorption property of the compound in chloroform assessed as hypsochromic shift by measuring maximum absorption wavelength by UV-visible spectrophotometric method; assay type: physicochemical; outline: as §3
[17] = Absorption property of the compound in isopropanol assessed as absorption coefficient by UV-visible spectrophotometric method; assay type: physicochemical; outline: as §3
[18] = Photostability of the compound in PBS containing 1% Cremophor EL/1,2-propanediol (10:3, v:v) system assessed as compound degradation irradiated with 90 mW/cm2 light; assay type: physicochemical; conditions: buffer
[19] = Stability of the compound in PBS containing 1% Cremophor EL/1,2-propanediol (10:3, v:v) system assessed as compound degradation under dark condition; assay type: physicochemical; conditions: buffer
[20] = Absorption property of the compound in acetonitrile assessed as absorption coefficient by UV-visible spectrophotometric method; assay type: physicochemical; outline: as §3
[21] = Emission property of the compound in chloroform assessed as maximum emission wavelength by fluorescence spectrophotometric method; assay type: physicochemical
Outline: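 Fluorescence spectrum recorded in chloroform by fluorescence spectrophotometer at room temperature.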

[22] = Induction of singlet oxygen generation in isopropanol assessed as relative rate of DPBF degradation to MB at 1 uM irradiated with 90 mW/cm2 halogen light; assay type: functional; outline: as §2

Row | Stabilty [9] | Stabilty [10] | Activity [11] [M⁻¹ cm⁻¹] | Activity [12] [M⁻¹ cm⁻¹] | Activity [13] [M⁻¹ cm⁻¹] | Stabilty [14] | Stabilty [15] | Activity [16] [nm] | Activity [17] [M⁻¹ cm⁻¹] | Stabilty [18] | Stabilty [19] | Activity [20] [M⁻¹ cm⁻¹] | SMILES | IC50 at 3 h [1] [nM] | IC50 at 3 h [2] [nM] | IC50 at 3 h [3] [nM] | IC50 (SW480) [nM] | IC50 (HeLa [4]) [nM] | IC50 (MCF7) [nM] | fold change (FC) [7] | fold change (FC) [8] | also measured
1 |  |  |  |  |  |  |  |  |  |  |  |  | C=Cc1c(C)c2cc3nc(c(CC(=O)O)c4[nH]c(cc5nc(cc1[nH]2)C(C)=C5CC)c(C)c4C(=O)O)[C@@H](CCC(=O)O)[C@@H]3C [CHLORIN E6] | > 50000 | > 50000 | > 50000 | 3100 | 1920 | 3400 |  |  | Activity [5]: Toxic; TGI (HeLa [6]): Active
2 | Unstable | Unstable | 81000 | 34000 | 59300 | Stable | Stable | 679 | 59300 | Stable | Unstable | 59300 | COc1ccc(C2=[N+]3C(=Nc4c(-c5ccccc5)cc(-c5ccc(OC)cc5)n4[B-]3(F)F)C(c3ccccc3)=C2Br)cc1 | > 50000 | > 50000 | > 50000 | 280 | 270 | 350 | 0.83 | 0.19 | Activity [21]: 720 nm; fold change (FC) [22]: 1.1
3 | Unstable | Unstable | 77000 | 34000 | 59300 | Stable | Stable | 679 | 59300 | Stable | Unstable | 59300 | COc1ccc(C2=[N+]3C(=Nc4c(-c5ccccc5)c(Br)c(-c5ccc(OC)cc5)n4[B-]3(F)F)C(c3ccccc3)=C2Br)cc1 | > 50000 | > 50000 | > 50000 | 160 | 130 | 150 | 1.9 | 0.36 | Activity [5]: Non-Toxic; TGI (HeLa [6]): Active; Activity [21]: 720 nm; fold change (FC) [22]: 4.5
4 | Unstable | Unstable | 74000 | 34000 | 59300 | Stable | Stable | 679 | 59300 | Stable | Unstable | 59300 | COc1ccc(C2=[N+]3C(=Nc4c(-c5ccccc5)c(I)c(-c5ccc(OC)cc5)n4[B-]3(F)F)C(c3ccccc3)=C2I)cc1 | > 50000 | > 50000 | > 50000 | 1300 | 590 | 660 | 2.2 | 0.66 | Activity [21]: 723 nm; fold change (FC) [22]: 7

From ChEMBL document CHEMBL4725347, “Discovery of a Monoiodo Aza-BODIPY Near-Infrared Photosensitizer: in vitro and in vivo Evaluation for Photodynamic Therapy” (J Med Chem, 2020)
